Measured values: ChEMBL document CHEMBL3259808, “Optimization of antitrypanosomatid agents: identification of nonmutagenic drug candidates with in vivo activity” (J Med Chem, 2014)

How the values were obtained:
[1] = system: Trypanosoma cruzi; assay: Antitrypanosomal activity against Trypanosoma cruzi Tulahuen 2 epimastigotes assessed as growth inhibition after 5 days; assay type: functional, organism-based
How it was run: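 Epimastigotes were grown axenically at 28 °C in BHI-tryptose with 5% FBS and seeded from a 5–7 day culture at 1 × 10⁶ cells/mL. Drug from a DMSO stock was added (final DMSO ≤0.4%; the control contained 0.4% DMSO). Duplicates were run. A600 was read at day 5, and % inhibition was calculated relative to day-0 and control readings. IC50 = concentration that halves the absorbance ratio.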

[2] = system: Trypanosoma cruzi; assay: Antitrypanosomal activity against Trypanosoma cruzi Sylvio X-10 amastigotes infected in African green monkey Vero cells assessed as eradication of amastigotes after 5 days by Giemsa staining-based assay; assay type: functional, organism-based; conditions: Sylvio X-10, Vero, 120 h
How it was run: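 VERO cells in RPMI 1640 with 10% hiFCS were allowed to adhere for 24 h at 37 °C in 5% CO₂, then infected with tissue-derived trypomastigotes at 10:1. Free parasites were washed off after 24 h, and cultures were treated at five compound doses (text gives 72 h / 5 days). Cultures were methanol-fixed and Giemsa-stained, and infected cells were counted among 300. Quadruplicates were run in three independent experiments. IC50/IC90 were obtained by sigmoidal regression.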

[3] = system: Trypanosoma cruzi; assay: Antitrypanosomal activity against Trypanosoma cruzi Sylvio X-10 amastigotes infected in African green monkey Vero cells assessed as eradication of amastigotes after 72 hrs by Giemsa staining-based assay; conditions: Sylvio X-10, Vero
[4] = Selectivity index, ratio of IC50 for African green monkey Vero cells to IC50 for Trypanosoma cruzi Sylvio X-10 amastigotes; assay type: toxicity, cell-based; conditions: read-out: Ratio IC50
How it was run: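 VERO cytotoxicity: cells exposed 48 h at 37 °C, 5% CO2 to serial dilutions from a maximum of 2000 μM (DMSO stocks; DMSO <0.1% control); growth inhibition read by MTT at 570 nm. Amastigote IC50: Sylvio X-10-infected VERO cells, five doses, infected cells counted among 300 (Giemsa), quadruplicate, three experiments, sigmoidal fit. SI = IC50 VERO / IC50 amastigote.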

[5] = system: Salmonella typhimurium; assay: Mutagenic activity in Salmonella typhimurium TA98 at 5 to 400 ug/plate by Ames test; assay type: toxicity, organism-based; conditions: salmonella enterica subsp. enterica serovar typhimurium
How it was run: (§1)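 Ames plate-incorporation assay with S. typhimurium TA98 in Vogel-Bonner E minimal glucose agar. Toxicity toward the bacteria was checked first. DMSO solutions were run in triplicate at five consecutive third-dilutions, starting at the highest non-toxic dose. Positive controls were 4-nitro-o-phenylenediamine (20.0 μg/plate) and 2-aminofluorene (10.0 μg/plate); DMSO was the negative control. Revertants were counted manually. A compound was called mutagenic when revertants were at least twice the negative control at two or more consecutive doses.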

[6] = system: Salmonella typhimurium; assay: Mutagenic activity in Salmonella typhimurium TA98 at 5 to 400 ug/plate by Ames test in presence of mouse liver S9 fraction; assay type: toxicity, organism-based; conditions: salmonella enterica subsp. enterica serovar typhimurium; how it was run: as §1
[7] = Stability of the compound in aqueous solution assessed as compound remaining at 1 mM at pH 7.4 after 1 hr by TLC analysis; assay type: physicochemical; conditions: for remaining at 1 h, 1000 µM: aqueous solution, pH 7.4, read-out: Stability
How it was run: (§2)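 DMSO stocks diluted to final 1 mM in KCl·HCl pH 1.0, citrate pH 6.0, Tris·HCl pH 7.4 or borax·HCl pH 9.0 buffer. Incubated 1 h at 37 °C, then ethyl acetate extracts checked by TLC for decomposition products.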

[8] = Stability of the compound in aqueous solution assessed as compound remaining at 1 mM at pH 6 after 1 hr by TLC analysis; assay type: physicochemical; conditions: for remaining at 1 h, 1000 µM: aqueous solution, pH 6, read-out: Stability; how it was run: as §2
[9] = Stability of the compound in aqueous solution assessed as compound remaining at 1 mM at pH 9 after 1 hr by TLC analysis; assay type: physicochemical; conditions: for remaining at 1 h, 1000 µM: aqueous solution, pH 9, read-out: Stability; how it was run: as §2
[10] = Selectivity index, ratio of IC50 for human RBC to IC50 for Trypanosoma cruzi Sylvio X-10 amastigotes
How it was run: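 Hemolysis: washed human erythrocytes (2% w/v in PBS) incubated 24 h at 37 °C with compound at final 50, 100 and 200 μM. Ten replicates per concentration. Hemoglobin release read at 405 nm against water lysis as 100%; amphotericin B 1.5 μM was the positive control. SI = IC50 red cells / parasite IC50 (Sylvio X-10 amastigotes or Tulahuen 2 epimastigotes).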

[11] = Trypanosoma cruzi, Tulahuen 2, 120 h

Compound | IC50 [1, 11] [µM] | also measured
C=CCNC(=S)N/N=C/c1ccc(SC)cc1 | 10 | 
C=CCn1c(C)cs/c1=N\N=C\c1ccco1 | > 25 | 
C=CCn1c(-c2ccc(Cl)cc2)cs/c1=N/N=C/c1cccs1 | > 25 | IC50 [2]: 8 µM
O=C1CS\C(=N/N=C\C=C\C=C\c2cccs2)N1c1ccccc1 | > 25 | 
C=CCn1c(-c2ccc(Cl)cc2)cs/c1=N\N=C\c1ccsc1 | 14.6 | 
C=CCNC(=S)N/N=C/c1ccnc2ccccc12 | 17 | 
C=CCn1c(-c2ccc(OC)cc2)cs/c1=N/N=C/c1ccc([N+](=O)[O-])s1 | 8 | IC50 [2]: > 25 µM; IC90 [3]: > 25 µM
C(=C\c1ccco1)/C=N/N=c1/scc(-c2ccccc2)n1-c1ccccc1 | 5 | 
C=CCn1c(-c2ccccc2)cs\c1=N/N=C/C=C/c1cccs1 | > 25 | 
C=CCNC(=S)N/N=C/c1ccc(O)cc1 | > 25 | 
C=CCn1c(-c2ccccc2)cs\c1=N/N=C/C=C/c1ccccc1 | > 25 | 
C=CCN1C(=O)CS\C1=N/N=C/C=C/c1ccco1 | > 25 | 
C=CCNC(=S)N/N=C/c1cc2ccccc2o1 | > 25 | 
S=C(N/N=C/C=C/C=C/c1cccs1)Nc1ccccc1 | 1.7 | IC50 [2]: > 25 µM; IC90 [3]: > 25 µM
CC(=O)N(C1=NN(C(C)=O)C(c2cccs2)S1)c1ccccc1 (centres undefined) | > 25 | 
C=CCn1c(C)cs\c1=N/N=C/C=C/c1ccccc1 | > 25 | 
S=C(N/N=C/C=C/c1ccco1)Nc1ccccc1 | 11 | 
C=CCn1c(-c2ccc(Cl)cc2)cs/c1=N/N=C/c1ccc([N+](=O)[O-])s1 | 14 | IC50 [2]: > 25 µM; IC90 [3]: > 25 µM
C=CCNC(=S)N/N=C/c1cncc(Br)c1 | > 25 | 
O=[N+]([O-])c1ccc(/C=N/NC(=S)Nc2ccccc2)s1 | 4 | IC50 [2]: 4.1 µM; selectivity ratio [4]: 20
C=CCN(C(C)=O)C1=NNC(c2cccs2)S1 (centres undefined) | > 25 | 

Compound | IC50 [1, 11] [µM] | also measured
C=CCNC(=S)N/N=C/C=C/c1ccccc1 | 6.6 | 
C=CCn1c(-c2ccc3ccccc3c2)cs\c1=N/N=C/C=C/c1cccs1 | > 25 | 
O=C1CS/C(=N\N=C\c2ccc([N+](=O)[O-])s2)N1 | > 25 | 
C=CCN1C(=O)CS/C1=N/N=C\c1ccc(Cl)cc1 | > 25 | 
C=CCNC(=S)N/N=C/c1ccc2ccccc2c1 | 5.4 | 
C=CCn1c(-c2ccc(Cl)cc2)cs/c1=N\N=C\c1ccc(Cl)cc1 | > 25 | 
C=CCn1c(-c2ccc(Cl)cc2)cs/c1=N\N=C\c1ccc2c(c1)[n+]([O-])c(C)c(C)[n+]2[O-] | 15 | 
C=CCn1c(-c2ccc([N+](=O)[O-])cc2)cs\c1=N/N=C/C=C/c1cccs1 | > 25 | 
C=CCN1C(=O)CS\C1=N/N=C\C=C\C=C\c1cccs1 | > 25 | 
C=CCn1c(-c2ccccc2)cs/c1=N/N=C/c1cccs1 | > 25 | 
C=CCn1c(-c2ccccc2)cs/c1=N\N=C\c1ccc([N+](=O)[O-])s1 | 6 | IC50 [2]: 25 µM; selectivity ratio [4]: 5
Cc1cs/c(=N/N=C/C=C/c2ccco2)n1-c1ccccc1 | 25 | 
C=CCN1C(=O)CS/C1=N\N=C\c1ccc([N+](=O)[O-])s1 | > 25 | IC50 [2]: > 25 µM; IC90 [3]: > 25 µM
C=CCN(C(C)=O)C1=NNC(c2ccc([N+](=O)[O-])s2)S1 (centres undefined) | > 25 | 
Br.C=CCn1c(-c2ccc([N+](=O)[O-])cc2)cs\c1=N/N=C/C=C/c1ccco1 | > 25 | Activity [5]: Toxic; Activity [6]: Toxic
C=CCn1c(-c2ccccc2)cs/c1=N\N=C\c1ccc(S(=O)(=O)O)o1 | > 25 | 
C=CCn1c(-c2ccc(Br)cc2)cs\c1=N/N=C/C=C/c1cccs1 | > 25 | 
O=[N+]([O-])c1ccc(/C=N/N=c2\scc(-c3ccccc3)n2-c2ccccc2)s1 | > 25 | 
C=CCn1c(-c2ccc(Cl)cc2)cs\c1=N/N=C/C=C/c1cccs1 | > 25 | 
C=CCNC(=S)N/N=C/C=C/c1cccs1 | > 25 | Activity [5]: Non-toxic; Activity [6]: Non-toxic
N/C(S)=N/N=C/c1ccc([N+](=O)[O-])s1 | 25 | 

Compound | IC50 [1, 11] [µM] | also measured
C=CCn1c(-c2ccccc2)cs/c1=N/N=C/c1ccc([N+](=O)[O-])s1 | 20 | 
C=CCn1c(-c2ccc(OC)cc2)cs\c1=N/N=C/C=C/c1cccs1 | > 25 | 
C=CCn1c(C)cs/c1=N\N=C\c1ccc(S(=O)(=O)O)o1 | > 25 | 
S=C(N/N=C/c1ccccc1)Nc1ccccc1 | 19 | 
O=C1CS/C(=N\N=C\c2ccc([N+](=O)[O-])s2)N1c1ccccc1 (stereo in doubt; 10) | 13 | IC50 [2]: > 25 µM; IC90 [3]: > 25 µM
C=CCN1C(=O)CS/C1=N\N=C\c1cccs1 | > 25 | 
C=CCn1c(-c2ccc(OC)cc2)cs\c1=N/N=C/C=C/c1ccco1 | 4.9 | Activity [5]: Non-toxic; remaining at 1 h, 1000 µM [7]: > 95%; Activity [6]: Non-toxic; remaining at 1 h, 1000 µM [8]: > 95%; remaining at 1 h, 1000 µM [9]: > 95%
O=C1CS/C(=N\N=C\c2ccc([N+](=O)[O-])s2)N1c1ccccc1 (stereo in doubt; 13) |  | IC50 [1]: > 25 µM
Br.C=CCn1c(-c2ccc(Br)cc2)cs\c1=N/N=C/C=C/c1ccco1 | 2.9 | Activity [5]: Non-toxic; remaining at 1 h, 1000 µM [7]: > 95%; Activity [6]: Non-toxic; remaining at 1 h, 1000 µM [8]: > 95%; remaining at 1 h, 1000 µM [9]: > 95%
C=CCNC(=S)N/N=C/c1ccc(Cl)cc1 | 11 | 
O=C1CS\C(=N/N=C/C=C/c2ccco2)N1c1ccccc1 | > 25 | 
C(=N\N=c1/scc(-c2ccccc2)n1-c1ccccc1)/c1ccccc1 | > 25 | 
C=CCn1c(C)cs/c1=N\N=C\c1cccs1 | > 25 | IC50 [2]: > 25 µM; Stability ([7]; buffer, pH 7.4, 1 h, 1000 µM): Unstable; Stability ([8]; buffer, pH 6, 1 h, 1000 µM): Unstable; IC90 [3]: > 25 µM; Stability ([9]; buffer, pH 9, 1 h, 1000 µM): Unstable
C=CCn1c(-c2ccccc2)cs/c1=N\N=C\c1ccco1 | > 25 | 
Cc1cs/c(=N\N=C\c2cccs2)n1-c1ccccc1 | > 25 | 
C=CCN(C(C)=O)C1=NN(C(C)=O)C(/C=C/c2ccco2)S1 (centres undefined) | > 25 | 
C=CCn1c(-c2ccc(Cl)cc2)cs\c1=N/N=C/C=C/c1ccc([N+](=O)[O-])s1 | 10 | IC50 [2]: 16.9 µM; IC90 [3]: 25.4 µM
C[C@@H]1[C@H](O)[C@@H](C)/C=C/C=C/C=C/C=C/C=C/C=C/C=C/[C@H](O[C@@H]2O[C@H](C)[C@@H](O)[C@H](N)[C@@H]2O)C[C@@H]2O[C@](O)(C[C@@H](O)C[C@@H](O)[C@H](O)CC[C@@H](O)C[C@@H](O)CC(=O)O[C@H]1C)C[C@H](O)[C@H]2C(=O)O [AMPHOTERICIN B] |  | Ratio IC50 [10]: 10; IC50 [2]: 1.1 µM
C=CCNC(=S)N/N=C/c1ccsc1 | > 25 | 
C=CCNC(=S)N/N=C/c1ccc2c(c1)OCO2 | > 25 | 
